EC50 data for 20 compounds are collected here from BindingDB's records for doi:10.1021/acs.jmedchem.9b01421 (2019).

One experiment has as its target Capsid protein (Hepatitis B virus, UniProt Q03732). Put plainly: Inhibition of capsid in HBV infected in human HepG.2.2.15 cells assessed as reduction of HBV DNA incubated for 5 days by quantitative PCR analysis. In a few lines:
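HepG2.2.15 cells (HepG2-derived, stably carrying the HBV genome; kept in DMEM-F12 with 10% FBS, penicillin/streptomycin, 0.5 mg/mL G418) seeded at 3 × 10^4 cells/well and incubated overnight at 37 °C. Compounds were serially half-log diluted in DMSO and added in medium at 0.5% final DMSO. HBV DNA was extracted and quantified by qPCR.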

Experiment [1] can be described thus: Inhibition of capsid in HBV infected in human HepG.2.2.15 cells assessed as reduction of HBV DNA incubated for 5 days by quantitative PCR analysis.

Bounds are passed on as bounds.

Capsid protein, sequence (Q03732 whole entry): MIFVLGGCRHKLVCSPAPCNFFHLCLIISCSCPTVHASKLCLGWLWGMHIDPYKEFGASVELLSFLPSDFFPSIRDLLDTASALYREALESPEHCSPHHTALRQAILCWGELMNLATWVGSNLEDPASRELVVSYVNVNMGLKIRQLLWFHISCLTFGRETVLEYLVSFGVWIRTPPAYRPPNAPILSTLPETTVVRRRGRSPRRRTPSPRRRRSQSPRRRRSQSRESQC

Consider `CCOC(=O)C1=C(CN2CCOC[C@H]2C(=O)O)NC(c2nccs2)=N[C@H]1c1ccc(F)cc1`, for which the EC50 – broadly, the concentration at which the effect is half-maximal – on Capsid protein stood at 0.015 µM.

Consider `COC(=O)C1=C(CN2CC(F)(F)C[C@H]2C(=O)O)NC(c2nccs2)=N[C@H]1c1ccc(F)cc1Cl`, for which the EC50 at Capsid protein was determined as 0.003 µM.

Take `CCOC(=O)C1=C(CN2CCOC[C@H]2C(=O)O)NC(c2nccs2)=N[C@H]1c1ccc(F)c(F)c1`: in experiment [1], the EC50 turned out to be 0.011 µM.

Consider `CCOC(=O)C1=C(CN2CCOC[C@H]2C(=O)O)NC(c2nccs2)=N[C@H]1c1cccc(F)c1`, for which the EC50 on Capsid protein came out at 0.015 µM.

As to `CCOC(=O)C1=C(CN2CCOC[C@H]2C(=O)O)NC(c2nccs2)=N[C@H]1c1ccc(F)cc1F`, on Capsid protein, the EC50 turned out to be 0.014 µM.

`COC(=O)C1=C(CN2CC(F)(F)C[C@H]2C(=O)O)NC(c2nccs2)=N[C@H]1c1ccc(F)c(F)c1`: at Capsid protein, the EC50 came to 0.022 µM.

In the case of `CCOC(=O)C1=C(CN2CCOC[C@H]2C(=O)O)NC(c2nccs2)=N[C@H]1c1cc(F)c(F)c(F)c1`, the half-maximal effective concentration (EC50) on Capsid protein came to 0.018 µM.

As to `CCOC(=O)C1=C(CN2CCOC[C@H]2C(=O)O)NC(c2nccs2)=N[C@H]1c1ccc(Br)c(F)c1`, the EC50 in experiment [1] worked out at 0.003 µM.

For `CCOC(=O)C1=C(CN2CCOC[C@H]2C(=O)O)NC(c2nccs2)=N[C@H]1c1ccc(C)c(F)c1`, the 50% effective concentration (EC50) on Capsid protein was 0.005 µM.

Consider `CCOC(=O)C1=C(CN2CCOC[C@H]2C(=O)O)NC(c2nccs2)=N[C@H]1c1ccc(F)c(F)c1F`, for which the EC50 on Capsid protein turned out to be 0.005 µM.

In the case of `COC(=O)C1=C(CN2CCOC[C@H]2C(=O)O)NC(c2nccs2)=N[C@H]1c1ccc(Br)c(F)c1`, the EC50 on Capsid protein was determined as 0.01 µM.

As for `CCOC(=O)C1=C(CN2CCOC[C@H]2C(=O)O)NC(c2nccs2)=N[C@H]1c1ccc(F)c(C#N)c1`, the EC50 in experiment [1] was above 1 µM.

For `CCOC(=O)C1=C(CN2CC(F)(F)C[C@H]2C(=O)O)NC(c2nccs2)=N[C@H]1c1ccc(F)cc1Cl`, the EC50 at Capsid protein was 0.01 µM.

`COC(=O)C1=C(CN2CCOC[C@H]2C(=O)O)NC(c2nccs2)=N[C@H]1c1ccc(C)c(F)c1`: the EC50 in experiment [1] stood at 0.028 µM.

For `COC(=O)C1=C(CN2CCOC[C@H]2C(=O)O)NC(c2nccs2)=N[C@H]1c1ccc(Cl)c(F)c1`, the EC50 in experiment [1] stood at 0.01 µM.

Regarding `COC(=O)C1=C(CN2CCOC[C@H]2C(=O)O)NC(c2nccs2)=N[C@H]1c1ccc(F)c(F)c1`, the EC50 in experiment [1] amounted to 0.046 µM.

As to `CCOC(=O)C1=C(CN2CCOC[C@H]2C(=O)O)NC(c2nccs2)=N[C@H]1c1ccc(Cl)c(F)c1`, at Capsid protein, the EC50 is 0.002 µM.

In the case of `CCOC(=O)C1=C(CN2CCOC[C@H]2C(=O)O)NC(c2nccs2)=N[C@H]1c1ccc(F)c(Cl)c1`, the EC50 in experiment [1] is above 1 µM.

Take `CCOC(=O)C1=C(CN2CCOC[C@H]2C(=O)O)NC(c2nccs2)=N[C@H]1c1ccc(F)c(Br)c1`: in experiment [1], the EC50 is above 1 µM.

As for `CCOC(=O)C1=C(CN2CCOC[C@H]2C(=O)O)NC(c2nccs2)=N[C@H]1c1ccc(F)cc1Cl`, the EC50 in experiment [1] came out at 0.002 µM.
